Laboratory results reported in PMC3149845 (The Journal of neuroscience : the official journal of the …, 2011).
Peptide text beside a SMILES is read from it.

Legend:
[1] = molecular target: hTas1R2:S40T/I67S+hTas1R3 (Homo sapiens, UniProt Q8TE23, I67S/S40T); assay: Ca2+ mobilization, mutated human receptor; type: cell-based; conditions: aspartame 10mM, neotame 1mM, sucralose 2 mM; compared with hTas1R2/hTas1R3
How it was run: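 Mutant hTas1R2 with hTas1R3 and Gα16-gust44 in HEK293E cells (50,000/well, 0.06 μg each plasmid per well); 44 h post-transfection, loaded with 3 μM Fluo-4 AM in HBSS/20 mM HEPES for 1 h. Fluorescence (ex 488/em 525 nm) recorded every 2 s, tastant at 30 s, 150 s further. ΔF/F normalized to the hTas1R2/hTas1R3 sucralose (2 mm) maximum; three independent experiments; one-way ANOVA with Tukey test.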

[2] = molecular target: T1, smTas1R2/hTas1R3 (Saimiri sciureus, UniProt A3QP08); assay: Ca2+ mobilization, mismatched receptor; type: cell-based, human/squirrel monkey; conditions: aspartame 10mM, neotame 1mM, sucralose 2 mM, D-tryptophan 5mM, sucrose 150mM
T1 sequence (A3QP08 20-834): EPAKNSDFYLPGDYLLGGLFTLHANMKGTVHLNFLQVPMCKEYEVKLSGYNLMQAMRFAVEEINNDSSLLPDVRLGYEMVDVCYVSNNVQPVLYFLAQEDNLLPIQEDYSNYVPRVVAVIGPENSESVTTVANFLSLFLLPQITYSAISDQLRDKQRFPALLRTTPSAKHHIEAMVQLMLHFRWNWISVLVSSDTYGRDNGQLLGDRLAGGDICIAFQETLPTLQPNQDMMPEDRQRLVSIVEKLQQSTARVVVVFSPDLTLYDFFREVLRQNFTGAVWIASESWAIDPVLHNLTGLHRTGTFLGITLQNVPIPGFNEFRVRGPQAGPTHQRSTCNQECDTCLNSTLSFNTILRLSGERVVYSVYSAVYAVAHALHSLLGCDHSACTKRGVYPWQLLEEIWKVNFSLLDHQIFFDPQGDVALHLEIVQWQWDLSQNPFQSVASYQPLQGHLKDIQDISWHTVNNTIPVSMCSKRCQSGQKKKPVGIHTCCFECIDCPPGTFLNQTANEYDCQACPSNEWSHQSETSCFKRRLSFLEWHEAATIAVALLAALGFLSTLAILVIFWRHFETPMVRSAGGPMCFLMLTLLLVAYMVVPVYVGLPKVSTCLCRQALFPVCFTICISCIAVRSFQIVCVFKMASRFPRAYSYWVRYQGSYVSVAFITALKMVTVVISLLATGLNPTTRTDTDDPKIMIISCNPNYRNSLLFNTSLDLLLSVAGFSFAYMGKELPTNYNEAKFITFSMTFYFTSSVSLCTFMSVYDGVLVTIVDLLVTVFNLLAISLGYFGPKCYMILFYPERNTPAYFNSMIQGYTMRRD
T1 sequence (Q7RTX0 21-852 partner): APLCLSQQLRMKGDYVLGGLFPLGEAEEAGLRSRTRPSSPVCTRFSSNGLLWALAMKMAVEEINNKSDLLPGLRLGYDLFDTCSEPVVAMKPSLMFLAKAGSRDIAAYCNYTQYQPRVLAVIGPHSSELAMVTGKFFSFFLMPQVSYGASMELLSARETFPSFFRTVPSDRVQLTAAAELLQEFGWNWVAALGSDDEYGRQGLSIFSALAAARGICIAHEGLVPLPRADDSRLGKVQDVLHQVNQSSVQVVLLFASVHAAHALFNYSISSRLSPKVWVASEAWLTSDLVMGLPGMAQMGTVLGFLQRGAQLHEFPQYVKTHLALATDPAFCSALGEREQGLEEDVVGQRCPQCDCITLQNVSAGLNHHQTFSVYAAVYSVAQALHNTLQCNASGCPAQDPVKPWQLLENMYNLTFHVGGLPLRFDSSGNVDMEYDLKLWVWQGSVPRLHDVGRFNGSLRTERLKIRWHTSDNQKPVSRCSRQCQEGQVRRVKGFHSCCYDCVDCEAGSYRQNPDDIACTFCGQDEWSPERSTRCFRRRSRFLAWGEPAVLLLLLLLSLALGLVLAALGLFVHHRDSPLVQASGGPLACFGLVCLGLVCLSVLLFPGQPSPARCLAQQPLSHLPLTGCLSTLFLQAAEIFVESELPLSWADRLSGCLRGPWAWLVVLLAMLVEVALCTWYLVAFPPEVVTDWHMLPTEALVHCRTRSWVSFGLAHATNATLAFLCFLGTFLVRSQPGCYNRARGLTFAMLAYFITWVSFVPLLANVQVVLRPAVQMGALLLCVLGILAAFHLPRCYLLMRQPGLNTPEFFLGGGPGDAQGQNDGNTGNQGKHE
How it was run: (§1)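 HEK293E cells grown at 37°C in Opti-MEM with 5% FBS and seeded at 50,000/well. Cells co-lipofected with Tas1R plasmids and Gα16-gust44 (0.06 μg each per well); medium changed at 20 h, assayed 24 h later. Cells loaded 1 h with Fluo-4 AM in HEPES-buffered HBSS. Tastant added at 30 s; fluorescence (ex 488/em 525 nm) read every 2 s for 150 s more. ΔF/F normalised to human receptor maximal sucralose response; mean ± SEM, three independent experiments.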

[3] = tested on: All the human and squirrel monkey mutants; assay: Ca2+ mobilization, control response of all mutants; type: cell-based; conditions: sucralose 2 mM
How it was run: as §1

Sequence of hTas1R2:S40T/I67S+hTas1R3 (Q8TE23 20-839 S40T/I67S, one chain of several): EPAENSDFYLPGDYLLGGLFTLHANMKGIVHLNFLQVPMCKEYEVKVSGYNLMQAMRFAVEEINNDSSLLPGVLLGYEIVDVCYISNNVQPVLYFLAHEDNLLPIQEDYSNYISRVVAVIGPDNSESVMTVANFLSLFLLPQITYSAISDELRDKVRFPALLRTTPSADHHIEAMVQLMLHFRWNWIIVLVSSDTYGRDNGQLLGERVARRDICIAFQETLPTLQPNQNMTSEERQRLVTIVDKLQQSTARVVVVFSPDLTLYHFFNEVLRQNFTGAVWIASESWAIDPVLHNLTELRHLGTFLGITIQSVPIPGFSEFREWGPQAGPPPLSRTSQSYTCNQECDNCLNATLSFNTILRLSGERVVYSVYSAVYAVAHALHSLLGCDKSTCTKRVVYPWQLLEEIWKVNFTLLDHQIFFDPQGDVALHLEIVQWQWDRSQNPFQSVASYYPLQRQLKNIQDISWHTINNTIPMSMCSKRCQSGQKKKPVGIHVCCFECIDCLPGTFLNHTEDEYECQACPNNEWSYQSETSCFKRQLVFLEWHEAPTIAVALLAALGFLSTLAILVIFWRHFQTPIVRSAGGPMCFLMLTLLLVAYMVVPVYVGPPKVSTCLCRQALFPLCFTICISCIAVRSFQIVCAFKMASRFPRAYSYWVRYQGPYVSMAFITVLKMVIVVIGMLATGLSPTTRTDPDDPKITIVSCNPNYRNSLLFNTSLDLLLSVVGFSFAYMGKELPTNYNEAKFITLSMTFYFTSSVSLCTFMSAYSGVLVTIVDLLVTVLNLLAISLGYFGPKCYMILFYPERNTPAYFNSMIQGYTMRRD

Row | Compound | calcium response to sweetener [1] | calcium response to sweetener [2] | calcium response to the control sweetener [3]
1 | COC(=O)[C@H](Cc1ccccc1)NC(=O)[C@@H](N)CC(=O)O [aspartame, L-α-aspartly-L-phenylalanine methyl ester] (H-Asp-Phe-OMe) | greater than multiple mutants that contained the D142E mutant | – | –
2 | OC[C@H]1O[C@H](O[C@]2(CCl)O[C@H](CCl)[C@@H](O)[C@@H]2O)[C@H](O)[C@@H](O)[C@H]1Cl [sucralose] | – | remained intact or reduced | significant level of response
